From ChEMBL document CHEMBL1149311, “Synthesis and antitumor activity of methyltriazene prodrugs simultaneously releasing DNA-methylating agents and the antiresistance drug O(6)-benzylguanine” (J Med Chem, 2004)

How the values were obtained:
[1] = tested on: NCI; experiment: Antitumor activity against human NCI prostate cancer cell line panel; assay type: functional, cell-based
Summary of the method: (§1)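 Tested in the NCI in vitro disease-oriented human tumor cell screen. The endpoints are IC50 (molar concentration giving 50% growth inhibition), TGI (total growth inhibition) and LC50 (50% net cell death). The maximal concentration tested was 100 μM. Subpanel values are means of several individual cell lines.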

[2] = Half life of hydrolysis in deuterated phosphate buffer at pD 7.8; settings: deuterated phosphate buffer, pH 7.8
[3] = tested on: IGROV-1; experiment: Antitumor activity against human IGROV1 cells; assay type: functional; summary of the method: as §1
[4] = tested on: OVCAR-5; experiment: Antitumor activity against human OVCAR5 cells; assay type: functional; summary of the method: as §1
[5] = tested on: U-251; experiment: Antitumor activity against human U251 cells; assay type: functional
Summary of the method: (§2)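 NCI in vitro disease-oriented tumour cell line screen. Read-outs are IC50 (molar concentration giving 50% growth inhibition), TGI (molar concentration giving total inhibition of net growth) and LC50 (molar concentration giving 50% net cell death). The maximal concentration tested was 100 μM.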

[6] = tested on: K562; experiment: Antitumor activity against human K562 cells; assay type: functional; summary of the method: as §1
[7] = tested on: SF-295; experiment: Antitumor activity against human SF295 cells; assay type: functional; summary of the method: as §1
[8] = tested on: NCI; experiment: Antitumor activity against human NCI renal cancer cell line panel; assay type: functional, cell-based; summary of the method: as §1
[9] = tested on: BT-549; experiment: Antitumor activity against human BT549 cells; assay type: functional; summary of the method: as §1
[10] = tested on: PC-3; experiment: Antitumor activity against human PC3 cells; assay type: functional; summary of the method: as §1
[11] = tested on: SF-268; experiment: Antitumor activity against human SF268 cells; assay type: functional; summary of the method: as §1
[12] = tested on: UACC-62; experiment: Antitumor activity against human UACC62 cells; assay type: functional; summary of the method: as §2
[13] = tested on: EKVX; experiment: Antitumor activity against human EKVX cells; assay type: functional; summary of the method: as §1
[14] = tested on: OVCAR-4; experiment: Antitumor activity against human OVCAR4 cells; assay type: functional; summary of the method: as §1
[15] = tested on: A549; experiment: Antitumor activity against human A549 cells; assay type: functional; summary of the method: as §1
[16] = tested on: MCF7; experiment: Antitumor activity against human MCF7 cells; assay type: functional; summary of the method: as §1
[17] = tested on: TK-10; experiment: Antitumor activity against human TK10 cells; assay type: functional; summary of the method: as §2
[18] = tested on: KM12; experiment: Antitumor activity against human KM12 cells; assay type: functional; summary of the method: as §1
[19] = tested on: NCI; experiment: Antitumor activity against human NCI leukemia cell line panel; assay type: functional, cell-based; summary of the method: as §1
[20] = tested on: SK-OV-3; experiment: Antitumor activity against human SKOV3 cells; assay type: functional; summary of the method: as §1
[21] = tested on: UACC-257; experiment: Antitumor activity against human UACC257 cells; assay type: functional; summary of the method: as §2
[22] = tested on: Non-small cell lung cancer cell line; experiment: Antitumor activity against human NCI non-small cell lung cancer cell line panel; assay type: functional, cell-based; summary of the method: as §1
[23] = tested on: HOP-92; experiment: Antitumor activity against human HOP92 cells; assay type: functional; summary of the method: as §1
[24] = tested on: Hs-578T; experiment: Antitumor activity against human HS578T cells; assay type: functional; settings: Homo sapiens, Hs-578T; summary of the method: as §1
[25] = tested on: HOP-62; experiment: Antitumor activity against human HOP62 cells; assay type: functional; summary of the method: as §1
[26] = tested on: NCI-H23; experiment: Antitumor activity against human NCI-H23 cells; assay type: functional; summary of the method: as §1
[27] = tested on: RPMI-8226; experiment: Antitumor activity against human RPMI8226 cells; assay type: functional; summary of the method: as §1
[28] = tested on: SF-539; experiment: Antitumor activity against human SF539 cells; assay type: functional; summary of the method: as §1
[29] = tested on: SK-MEL-28; experiment: Antitumor activity against human SK-MEL-28 cells; assay type: functional; summary of the method: as §1
[30] = tested on: NCI; experiment: Antitumor activity against human NCI breast cancer cell line panel; assay type: functional, cell-based; summary of the method: as §1
[31] = tested on: NCI; experiment: Antitumor activity against human NCI colon cancer cell line panel; assay type: functional, cell-based; summary of the method: as §1
[32] = tested on: NCI-H460; experiment: Antitumor activity against human NCI-H460 cells; assay type: functional; summary of the method: as §1
[33] = tested on: NCI; experiment: Antitumor activity against NCI human melanoma cell line panel; assay type: functional, cell-based; summary of the method: as §1
[34] = tested on: UO-31; experiment: Antitumor activity against human UO31 cells; assay type: functional; summary of the method: as §2
[35] = tested on: SNB-75; experiment: Antitumor activity against human SNB75 cells; assay type: functional; summary of the method: as §2
[36] = tested on: SK-MEL-5; experiment: Antitumor activity against human SK-MEL-5 cells; assay type: functional; summary of the method: as §1
[37] = tested on: OVCAR-3; experiment: Antitumor activity against human OVCAR-3 cells; assay type: functional; summary of the method: as §1
[38] = tested on: SK-MEL-2; experiment: Antitumor activity against human SK-MEL-2 cells; assay type: functional; summary of the method: as §1
[39] = tested on: OVCAR-8; experiment: Antitumor activity against human OVCAR8 cells; assay type: functional; summary of the method: as §1
[40] = tested on: MDA-MB-231; experiment: Antitumor activity against human MDA-MB-231 cells; assay type: functional; summary of the method: as §1
[41] = tested on: HCT-116; experiment: Antitumor activity against human HCT116 cells; assay type: functional; summary of the method: as §1
[42] = tested on: CAKI-1; experiment: Antitumor activity against human CAKI1 cells; assay type: functional; summary of the method: as §1
[43] = read-out: LC50 (the source's name)
[44] = read-out: Log LC50 (the source's name) (converted)

CN(/N=N/c1nc(OCc2ccccc2)c2nc[nH]c2n1)C(=O)Oc1ccc([N+](=O)[O-])cc1
IC50 [1]: 10 µM
TGI [1]: 23 µM
CC50 [1, 43]: 46 µM
half-life [2]: 23 min
GI50 [3]: 12.3 µM
CC50 [3, 44]: > 50.1 µM
TGI ([3]; read-out: Log TGI (converted)): 30.9 µM
GI50 [4]: 11.5 µM
CC50 [4, 44]: > 50.1 µM
TGI ([4]; read-out: Log TGI (converted)): > 50.1 µM
GI50 [5]: 7.59 µM
CC50 [5, 44]: 31.6 µM
TGI ([5]; read-out: Log TGI (converted)): 15.1 µM
GI50 [6]: 12 µM
CC50 [6, 44]: > 50.1 µM
TGI ([6]; read-out: Log TGI (converted)): > 50.1 µM
GI50 [7]: 11.2 µM
CC50 [7, 44]: > 50.1 µM
TGI ([7]; read-out: Log TGI (converted)): 33.9 µM
IC50 [8]: 9 µM
TGI [8]: 25 µM
CC50 [8, 43]: 44 µM
GI50 [9]: 7.41 µM
CC50 [9, 44]: > 50.1 µM
TGI ([9]; read-out: Log TGI (converted)): 20.4 µM
GI50 [10]: 10.7 µM
CC50 [10, 44]: > 50.1 µM
TGI ([10]; read-out: Log TGI (converted)): 26.9 µM
GI50 [11]: 9.33 µM
CC50 [11, 44]: > 50.1 µM
TGI ([11]; read-out: Log TGI (converted)): 29.5 µM
GI50 [12]: 7.59 µM
CC50 [12, 44]: 30.9 µM
TGI ([12]; read-out: Log TGI (converted)): 15.1 µM
GI50 [13]: 11.5 µM
CC50 [13, 44]: > 50.1 µM
TGI ([13]; read-out: Log TGI (converted)): 36.3 µM
GI50 [14]: 22.9 µM
CC50 [14, 44]: > 50.1 µM
TGI ([14]; read-out: Log TGI (converted)): > 50.1 µM
GI50 [15]: 12 µM
CC50 [15, 44]: 50.1 µM
TGI ([15]; read-out: Log TGI (converted)): 31.6 µM
GI50 [16]: 12.3 µM
CC50 [16, 44]: > 50.1 µM
TGI ([16]; read-out: Log TGI (converted)): > 50.1 µM
GI50 [17]: 12 µM
CC50 [17, 44]: > 50.1 µM
TGI ([17]; read-out: Log TGI (converted)): 33.9 µM
GI50 [18]: 8.51 µM
CC50 [18, 44]: 41.7 µM
TGI ([18]; read-out: Log TGI (converted)): 18.6 µM
IC50 [19]: 14 µM
TGI [19]: 50 µM
CC50 [19, 43]: 50 µM
GI50 [20]: 10.5 µM
CC50 [20, 44]: > 50.1 µM
TGI ([20]; read-out: Log TGI (converted)): 28.8 µM
GI50 [21]: 38.9 µM
CC50 [21, 44]: > 50.1 µM
TGI ([21]; read-out: Log TGI (converted)): > 50.1 µM
IC50 [22]: 11 µM
TGI [22]: 29 µM
CC50 [22, 43]: 47 µM
GI50 [23]: 7.24 µM
CC50 [23, 44]: > 50.1 µM
TGI ([23]; read-out: Log TGI (converted)): 26.3 µM
GI50 [24]: 8.71 µM
CC50 [24, 44]: > 50.1 µM
TGI ([24]; read-out: Log TGI (converted)): 29.5 µM
GI50 [25]: 28.8 µM
LC50 [25]: > 50.1 µM
TGI ([25]; read-out: Log TGI (converted)): > 50.1 µM
GI50 [26]: 8.51 µM
LC50 (50% net cell kill) [26]: 32.4 µM
TGI ([26]; read-out: Log TGI (converted)): 16.2 µM
GI50 [27]: 9.12 µM
CC50 [27, 44]: > 50.1 µM
TGI ([27]; read-out: Log TGI (converted)): > 50.1 µM
GI50 [28]: 9.77 µM
CC50 [28, 44]: > 50.1 µM
TGI ([28]; read-out: Log TGI (converted)): 28.8 µM
GI50 [29]: 12.3 µM
CC50 [29, 44]: > 50.1 µM
TGI ([29]; read-out: Log TGI (converted)): > 50.1 µM
IC50 [30]: 10 µM
TGI [30]: 30 µM
CC50 [30, 43]: 50 µM
IC50 [31]: 9 µM
TGI [31]: 21 µM
CC50 [31, 43]: 43 µM
GI50 [32]: 6.76 µM
CC50 [32, 44]: > 50.1 µM
TGI ([32]; read-out: Log TGI (converted)): 31.6 µM
IC50 [33]: 8 µM
TGI [33]: 23 µM
CC50 [33, 43]: 40 µM
GI50 [34]: 6.61 µM
CC50 [34, 44]: 29.5 µM
TGI ([34]; read-out: Log TGI (converted)): 13.8 µM
CC50 [35, 44]: > 50.1 µM
TGI ([35]; read-out: Log TGI (converted)): > 50.1 µM
GI50 [36]: 6.92 µM
CC50 [36, 44]: 38.9 µM
TGI ([36]; read-out: Log TGI (converted)): 16.2 µM
GI50 [37]: 9.55 µM
LC50 [37]: > 50.1 µM
TGI ([37]; read-out: Log TGI (converted)): 24.5 µM
GI50 [38]: 12 µM
CC50 [38, 44]: > 50.1 µM
TGI ([38]; read-out: Log TGI (converted)): 28.2 µM
GI50 [39]: 9.77 µM
LC50 (concentration giving 50% net cell death) [39]: > 50.1 µM
TGI ([39]; read-out: Log TGI (converted)): 26.3 µM
GI50 [40]: 5.75 µM
CC50 [40, 44]: > 50.1 µM
TGI ([40]; read-out: Log TGI (converted)): 18.6 µM
GI50 [41]: 8.71 µM
CC50 [41, 44]: 29.5 µM
TGI ([41]; read-out: Log TGI (converted)): 15.8 µM
GI50 [42]: 11 µM
CC50 [42, 44]: > 50.1 µM
TGI ([42]; read-out: Log TGI (converted)): 35.5 µM
